Data reported in ChEMBL document CHEMBL3585281, “Antibacterial Labdane Diterpenoids from Vitex vestita” (2015).
≈ marks a conversion by molar mass, not a printed value.

Legend:
Type in all cases: functional
Bacillus cereus [1] = experiment: Antibacterial activity against Bacillus cereus N258 after 18 hrs by agar dilution method; settings: N258, 18 h
How it was run: (§1)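 Agar-dilution MIC against Gram-positive strains. Compounds in DMSO, geometric dilutions giving final 100−0.75 mg/L in Mueller Hinton agar. Strains grown 18 h at 37 °C in trypticase soy broth, diluted in sterile water, spotted by Steers inoculator (about 1000 UFC/spot). Plates incubated 18 h at 37 °C; DMSO blank; ofloxacin positive control. MIC = lowest concentration with no visible growth.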

[2] = tested on: Enterococcus casseliflavus; experiment: Antibacterial activity against Enterococcus casseliflavus N487 after 18 hrs by agar dilution method; settings: N487, 18 h; how it was run: as §1
Enterococcus faecium [3] = experiment: Antibacterial activity against Enterococcus faecium N507 after 18 hrs by agar dilution method; settings: N507, 18 h; how it was run: as §1
Streptococcus agalactiae = experiment: Antibacterial activity against Streptococcus agalactiae CIP 103227 after 18 hrs by agar dilution method; settings: ATCC 13813, 18 h; how it was run: as §1
Staphylococcus aureus [4] = experiment: Antibacterial activity against Staphylococcus aureus CIP 7625 after 18 hrs by agar dilution method; settings: CIP 7625, 18 h; how it was run: as §1
Enterococcus faecalis [5] = experiment: Antibacterial activity against Enterococcus faecalis N520 after 18 hrs by agar dilution method; settings: N520, 18 h; how it was run: as §1
Listeria monocytogenes [6] = experiment: Antibacterial activity against Listeria monocytogenes N783 after 18 hrs by agar dilution method; settings: N783, 18 h; how it was run: as §1
Staphylococcus aureus [7] = experiment: Antibacterial activity against Staphylococcus aureus ATCC 9144 oxford after 18 hrs by agar dilution method; how it was run: as §1
Staphylococcus aureus [8] = experiment: Antibacterial activity against Staphylococcus aureus CRBIP 2121 after 18 hrs by agar dilution method; settings: CRBIP 2121, 18 h; how it was run: as §1
[9] = tested on: Staphylococcus saprophyticus; experiment: Antibacterial activity against Staphylococcus saprophyticus CIP 76125 after 18 hrs by agar dilution method; settings: CIP 76125, 18 h; how it was run: as §1
Bacillus cereus [10] = experiment: Antibacterial activity against Bacillus cereus N349 after 18 hrs by agar dilution method; settings: N349, 18 h; how it was run: as §1
Enterococcus faecalis [11] = experiment: Antibacterial activity against Enterococcus faecalis CIP 104676 after 18 hrs by agar dilution method; settings: CIP 104676, 18 h; how it was run: as §1
Mammaliicoccus sciuri = experiment: Antibacterial activity against Staphylococcus sciuri N993 after 18 hrs by agar dilution method; settings: N993, 18 h; how it was run: as §1
[12] = tested on: Enterococcus casseliflavus; experiment: Antibacterial activity against Enterococcus casseliflavus CIP 103018 after 18 hrs by agar dilution method; settings: CIP 103018, 18 h; how it was run: as §1
Bacillus cereus [13] = experiment: Antibacterial activity against Bacillus cereus N190 after 18 hrs by agar dilution method; settings: N190, 18 h; how it was run: as §1
MRC5 [14] = experiment: Cytotoxicity against human MRC5 cells assessed as growth inhibition at 10^-5 M after 72 hrs by MTS assay relative to control; settings: MRC5, 72 h, read-out: GI
How it was run: (§2)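 Cells from ATCC; HCT-116 grown in RPMI 1640 and MRC5 in DMEM, each with 10% FCS and 1% glutamine, 37 °C, 5% CO2. Seeded at 2.5 × 10^3 cells/well, cultured 24 h, then exposed to compounds at 1 and 10 μM final for 72 h. MTS read-out, absorbance 490 nm; percent index from treated/control OD490 × 100, three experiments.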

Corynebacterium striatum = experiment: Antibacterial activity against Corynebacterium striatum N840 after 18 hrs by agar dilution method; settings: N840, 18 h; how it was run: as §1
Listeria innocua = experiment: Antibacterial activity against Listeria innocua E044 after 18 hrs by agar dilution method; settings: E044, 18 h; how it was run: as §1
Bacillus spizizenii = experiment: Antibacterial activity against Bacillus subtilis ATCC 6633 after 18 hrs by agar dilution method; settings: ATCC 6633, 18 h; how it was run: as §1
Staphylococcus aureus [15] = experiment: Antibacterial activity against Staphylococcus aureus CIP 53154 after 18 hrs by agar dilution method; settings: CIP 53154, 18 h; how it was run: as §1
Staphylococcus aureus [16] = experiment: Antibacterial activity against Staphylococcus aureus ATCC 25923 after 18 hrs by agar dilution method; settings: ATCC 25923, 18 h; how it was run: as §1
Enterococcus faecalis [17] = experiment: Antibacterial activity against Enterococcus faecalis N491 after 18 hrs by agar dilution method; settings: N491, 18 h; how it was run: as §1
Enterococcus faecalis [18] = experiment: Antibacterial activity against Enterococcus faecalis N518 after 18 hrs by agar dilution method; settings: N518, 18 h; how it was run: as §1
Enterococcus faecium [19] = experiment: Antibacterial activity against Enterococcus faecium N823 after 18 hrs by agar dilution method; settings: N823, 18 h; how it was run: as §1
Staphylococcus aureus [20] = experiment: Antibacterial activity against Staphylococcus aureus CIP 483 after 18 hrs by agar dilution method; settings: CIP 483, 18 h; how it was run: as §1
Enterococcus faecium [21] = experiment: Antibacterial activity against Enterococcus faecium CIP 107387 after 18 hrs by agar dilution method; settings: CIP 107387, 18 h; how it was run: as §1
Enterococcus avium = experiment: Antibacterial activity against Enterococcus avium CIP 104053 after 18 hrs by agar dilution method; settings: CIP 104053, 18 h; how it was run: as §1
Enterococcus gallinarum [22] = experiment: Antibacterial activity against Enterococcus gallinarum CIP 105985 after 18 hrs by agar dilution method; settings: CIP 105985, 18 h; how it was run: as §1
HCT-116 [23] = experiment: Cytotoxicity against human HCT116 cells assessed as growth inhibition at 10^-6 M after 72 hrs by MTS assay relative to control; settings: HCT-116, 72 h, read-out: GI; how it was run: as §2
Bacillus cereus [24] = experiment: Antibacterial activity against Bacillus cereus CIP 6624 after 18 hrs by agar dilution method; settings: CIP 6624, 18 h; how it was run: as §1
[25] = tested on: Staphylococcus epidermidis; experiment: Antibacterial activity against Staphylococcus epidermidis CIP 53124 after 18 hrs by agar dilution method; settings: CIP 53124, 18 h; how it was run: as §1
[26] = tested on: Staphylococcus saprophyticus; experiment: Antibacterial activity against Staphylococcus saprophyticus E260 after 18 hrs by agar dilution method; settings: E260, 18 h; how it was run: as §1
Enterococcus faecium [27] = experiment: Antibacterial activity against Enterococcus faecium CIP 103014 after 18 hrs by agar dilution method; settings: CIP 103014, 18 h; how it was run: as §1
Enterococcus gallinarum [28] = experiment: Antibacterial activity against Enterococcus gallinarum N492 after 18 hrs by agar dilution method; settings: N492, 18 h; how it was run: as §1
[29] = tested on: Staphylococcus lugdunensis; experiment: Antibacterial activity against Staphylococcus lugdunensis ATCC 43809 after 18 hrs by agar dilution method; settings: ATCC 43809, 18 h; how it was run: as §1
Listeria monocytogenes [30] = experiment: Antibacterial activity against Listeria monocytogenes N836 after 18 hrs by agar dilution method; settings: N836, 18 h; how it was run: as §1
Enterococcus faecalis [31] = experiment: Antibacterial activity against Enterococcus faecalis CIP 103214 after 18 hrs by agar dilution method; settings: CIP 103214, 18 h; how it was run: as §1
Enterococcus durans = experiment: Antibacterial activity against Enterococcus durans CIP 104999 after 18 hrs by agar dilution method; settings: CIP 104999, 18 h; how it was run: as §1
[32] = tested on: Staphylococcus haemolyticus; experiment: Antibacterial activity against Staphylococcus haemolyticus CIP 8156 after 18 hrs by agar dilution method; settings: CIP 8156, 18 h; how it was run: as §1
Staphylococcus aureus [33] = experiment: Antibacterial activity against Staphylococcus aureus CIP 5710 after 18 hrs by agar dilution method; settings: CIP 5710, 18 h; how it was run: as §1
Listeria monocytogenes [34] = experiment: Antibacterial activity against Listeria monocytogenes N851 after 18 hrs by agar dilution method; settings: N851, 18 h; how it was run: as §1
[35] = tested on: Staphylococcus intermedius; experiment: Antibacterial activity against Staphylococcus intermedius N987 after 18 hrs by agar dilution method; settings: N987, 18 h; how it was run: as §1
Enterococcus hirae = experiment: Antibacterial activity against Enterococcus hirae CIP 5855 after 18 hrs by agar dilution method; settings: CIP 5855, 18 h; how it was run: as §1
Enterococcus gallinarum [36] = experiment: Antibacterial activity against Enterococcus gallinarum N489 after 18 hrs by agar dilution method; settings: N489, 18 h; how it was run: as §1
HCT-116 [37] = experiment: Cytotoxicity against human HCT116 cells assessed as growth inhibition at 10^-5 M after 72 hrs by MTS assay relative to control; settings: HCT-116, 72 h, read-out: GI; how it was run: as §2
Enterococcus faecium [38] = experiment: Antibacterial activity against Enterococcus faecium N490 after 18 hrs by agar dilution method; settings: N490, 18 h; how it was run: as §1
Enterococcus faecium [39] = experiment: Antibacterial activity against Enterococcus faecium N733 after 18 hrs by agar dilution method; settings: N733, 18 h; how it was run: as §1
MRC5 [40] = experiment: Cytotoxicity against human MRC5 cells assessed as growth inhibition at 10^-6 M after 72 hrs by MTS assay relative to control; settings: MRC5, 72 h, read-out: GI; how it was run: as §2
Staphylococcus aureus [41] = experiment: Antibacterial activity against Staphylococcus aureus CIP 53156 after 18 hrs by agar dilution method; settings: CIP 53156, 18 h; how it was run: as §1
Listeria monocytogenes [42] = experiment: Antibacterial activity against Listeria monocytogenes CIP 103575 after 18 hrs by agar dilution method; settings: CIP 103575, 18 h; how it was run: as §1

## C=C1CC[C@H]2C(C)(C)CCC[C@]2(C)[C@H]1C[C@@H](O)C1=CC(=O)OC1O (stereo not given in full)
Bacillus cereus [1]
  MIC: 6 µM (≈ 2.01 µg/mL)
[2]
  MIC: 96 µM (≈ 32.1 µg/mL)
Enterococcus faecium [3]
  MIC: 96 µM (≈ 32.1 µg/mL)
Streptococcus agalactiae
  MIC: 12 µM (≈ 4.01 µg/mL)
Staphylococcus aureus [4]
  MIC: 24 µM (≈ 8.03 µg/mL)
Enterococcus faecalis [5]
  MIC: 48 µM (≈ 16.1 µg/mL)
Listeria monocytogenes [6]
  MIC: 48 µM (≈ 16.1 µg/mL)
Staphylococcus aureus [7]
  MIC: 24 µM (≈ 8.03 µg/mL)
Staphylococcus aureus [8]
  MIC: 12 µM (≈ 4.01 µg/mL)
[9]
  MIC: 24 µM (≈ 8.03 µg/mL)
Bacillus cereus [10]
  MIC: 6 µM (≈ 2.01 µg/mL)
Enterococcus faecalis [11]
  MIC: 24 µM (≈ 8.03 µg/mL)
Mammaliicoccus sciuri
  MIC: 48 µM (≈ 16.1 µg/mL)
[12]
  MIC: 96 µM (≈ 32.1 µg/mL)
Bacillus cereus [13]
  MIC: 6 µM (≈ 2.01 µg/mL)
MRC5 [14]
  inhibition of growth at 10 µM: 95%
Corynebacterium striatum
  MIC: 24 µM (≈ 8.03 µg/mL)
Listeria innocua
  MIC: 48 µM (≈ 16.1 µg/mL)
Bacillus spizizenii
  MIC: 6 µM (≈ 2.01 µg/mL)
Staphylococcus aureus [15]
  MIC: 24 µM (≈ 8.03 µg/mL)
Staphylococcus aureus [16]
  MIC: 24 µM (≈ 8.03 µg/mL)
Enterococcus faecalis [17]
  MIC: 24 µM (≈ 8.03 µg/mL)
Enterococcus faecalis [18]
  MIC: 96 µM (≈ 32.1 µg/mL)
Enterococcus faecium [19]
  MIC: 96 µM (≈ 32.1 µg/mL)
Staphylococcus aureus [20]
  MIC: 12 µM (≈ 4.01 µg/mL)
Enterococcus faecium [21]
  MIC: 96 µM (≈ 32.1 µg/mL)
Enterococcus avium
  MIC: 48 µM (≈ 16.1 µg/mL)
Enterococcus gallinarum [22]
  MIC: 96 µM (≈ 32.1 µg/mL)
HCT-116 [23]
  inhibition of growth at 1 µM: 0%
Bacillus cereus [24]
  MIC: 12 µM (≈ 4.01 µg/mL)
[25]
  MIC: 12 µM (≈ 4.01 µg/mL)
[26]
  MIC: 24 µM (≈ 8.03 µg/mL)
Enterococcus faecium [27]
  MIC: 96 µM (≈ 32.1 µg/mL)
Enterococcus gallinarum [28]
  MIC: 48 µM (≈ 16.1 µg/mL)
[29]
  MIC: 24 µM (≈ 8.03 µg/mL)
Listeria monocytogenes [30]
  MIC: 24 µM (≈ 8.03 µg/mL)
Enterococcus faecalis [31]
  MIC: 96 µM (≈ 32.1 µg/mL)
Enterococcus durans
  MIC: 24 µM (≈ 8.03 µg/mL)
[32]
  MIC: 6 µM (≈ 2.01 µg/mL)
Staphylococcus aureus [33]
  MIC: 24 µM (≈ 8.03 µg/mL)
Listeria monocytogenes [34]
  MIC: 48 µM (≈ 16.1 µg/mL)
[35]
  MIC: 12 µM (≈ 4.01 µg/mL)
Enterococcus hirae
  MIC: 96 µM (≈ 32.1 µg/mL)
Enterococcus gallinarum [36]
  MIC: 24 µM (≈ 8.03 µg/mL)
HCT-116 [37]
  inhibition of growth at 10 µM: 87%
Enterococcus faecium [38]
  MIC: 48 µM (≈ 16.1 µg/mL)
Enterococcus faecium [39]
  MIC: 96 µM (≈ 32.1 µg/mL)
MRC5 [40]
  inhibition of growth at 1 µM: 22%
Staphylococcus aureus [41]
  MIC: 12 µM (≈ 4.01 µg/mL)
Listeria monocytogenes [42]
  MIC: 24 µM (≈ 8.03 µg/mL)
